Compounds with a hit are over-represented: about 2.3% of the library has one in this group of screens.
TRPC4 inh = TRPC4 (mouse) channel inhibition. Q9QUQ5. 300,000 tested, 0.39% active. HEK293 TRPC4beta/mu-opioid, DAMGO-evoked Fluo4 calcium flux; stronger effect = lower value. B-score at 10 µM;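 active = B-score over 3 SD under the library average, no early fluorescence shift, positive overall ratio signal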
Target sequence (Q9QUQ5 whole entry, looked up): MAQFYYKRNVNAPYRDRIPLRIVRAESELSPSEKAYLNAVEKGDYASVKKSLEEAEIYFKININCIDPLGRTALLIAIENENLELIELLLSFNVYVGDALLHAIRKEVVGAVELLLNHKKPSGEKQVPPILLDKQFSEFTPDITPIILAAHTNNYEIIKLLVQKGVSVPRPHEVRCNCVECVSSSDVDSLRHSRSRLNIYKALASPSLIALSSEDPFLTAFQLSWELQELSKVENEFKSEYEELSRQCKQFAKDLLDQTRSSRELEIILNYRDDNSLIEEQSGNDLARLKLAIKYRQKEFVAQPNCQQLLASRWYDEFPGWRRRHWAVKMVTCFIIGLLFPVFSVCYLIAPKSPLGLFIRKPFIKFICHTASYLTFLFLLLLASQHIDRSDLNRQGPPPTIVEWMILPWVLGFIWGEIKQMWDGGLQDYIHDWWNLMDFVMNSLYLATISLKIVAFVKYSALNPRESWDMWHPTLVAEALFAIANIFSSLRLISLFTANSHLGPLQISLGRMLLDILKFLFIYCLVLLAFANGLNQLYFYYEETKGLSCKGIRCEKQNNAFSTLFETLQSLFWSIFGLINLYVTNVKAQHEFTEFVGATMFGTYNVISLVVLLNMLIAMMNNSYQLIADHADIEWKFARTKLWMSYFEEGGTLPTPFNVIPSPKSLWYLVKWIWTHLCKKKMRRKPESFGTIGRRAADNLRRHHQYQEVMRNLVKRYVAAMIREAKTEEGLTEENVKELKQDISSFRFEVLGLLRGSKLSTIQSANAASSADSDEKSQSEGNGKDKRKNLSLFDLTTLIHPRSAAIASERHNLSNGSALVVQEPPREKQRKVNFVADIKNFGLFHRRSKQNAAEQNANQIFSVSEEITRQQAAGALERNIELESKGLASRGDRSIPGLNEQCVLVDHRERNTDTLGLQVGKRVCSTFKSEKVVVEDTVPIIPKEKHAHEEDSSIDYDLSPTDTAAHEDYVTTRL
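Material: HEK293 cells with stable TRPC4beta plus mu-opioid receptor expression / Probe or stimulus: DAMGO in two steps, submaximal then maximal / Compound: single concentration per test compound / Technique: kinetic Fluo4 fluorescence imaging of calcium influx / Read-out: per-well B score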
TRPC6 inh = blocks the mouse TRPC6 cation channel; HEK293-TRPC6, membrane potential dye, ACh-evoked depolarization; stronger effect = lower value; Q61143; 310,000 tested, 1.1% active; B-score at 10 µM; AID 2553;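 active = B-score under library mean minus 3 SD, initial fluorescence not abnormally high, positive integrated signal ratio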;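 note: B-score derived from integrated fluorescence ratio over the kinetic read; more negative B-score means stronger inhibition of depolarization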
TRPC4 potent = allosterically enhances the mouse TRPC4 cation channel. Q9QUQ5. HEK293 TRPC4beta/mu-opioid, DAMGO EC20, Fluo-4 Ca2+ flux; stronger effect = higher value. B-score at 10 µM. 310,000 tested, 0.42% active. AID 2227;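 active = B-score of calcium response area above 5 SD of library B-scores, with initial fluorescence ratio within 5 SD of library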;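 note: B-score of integrated fluorescence ratio over time as area under calcium response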
TRPC6 activator = activates the mouse TRPC6 cation channel; Q61143; HEK293-TRPC6 membrane potential dye fluorescence; stronger effect = higher value; B-score at 10 µM; 310,000 tested, 0.13% active;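 active = B-score of the integrated fluorescence ratio above library mean plus 3 SD, and starting fluorescence ratio within library mean plus 5 SD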;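 note: higher score means more depolarization so channel activation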
TRPC4 act = activators of mouse TRPC4 channel; B-score at 10 µM; HEK293 TRPC4beta/mu-opioid, Fluo4 calcium fluorescence; stronger effect = higher value; Q9QUQ5; AID 2237; 310,000 tested, 0.49% active;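 active = B-score above 5 SD of library B-scores, and initial fluorescence ratio not above library mean plus 5 SD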;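 note: positive B-score marks a calcium rise read as TRPC4 activation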
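Assay system: HEK293 stable line with TRPC4beta plus mu-opioid receptor. Times: dye 45 min RT, read 110 s. Measured by: kinetic Fluo4 calcium fluorescence. Measure: B score of integrated ratio. Controls: assay buffer as low control, maximal DAMGO as high control.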
TRPC4 spec 2 = second selectivity test of TRPC6 inhibitors: effect on mouse TRPC4 | HEK293 TRPC4/MOR, membrane potential dye fluorescence; channel activated by saturating DAMGO dose | 920 tested, 42% active | shares compounds with TRPC6 inh | inhibition, % at 10 µM;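 active = compounds whose fluorescence signal differed from control wells by over 3 SD, either direction, in both duplicate plates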
TRPC4 spec = tests whether TRPC6 inhibitors also affect mouse TRPC4. AID 2777. activity change, negative = inhibition, % at 10 µM. shares compounds with TRPC6 inh. 920 tested, 61% active. HEK293 TRPC4/mu-opioid, membrane potential fluorescence;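 active = rise or fall in signal beyond 3 SD of buffer-only wells in both replicate plates, either sign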;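 note: integrated kinetic ratio of fluorescence range over baseline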
HEK293 MPD ctr 2-1 = second check of TRPC6 inhibitor effects in parental HEK293 cells; signal change vs control, % at 10 µM; AID 2779; 920 tested, 31% active; parental HEK293 membrane potential dye fluorescence; maximal acetylcholine challenge after compound addition; shares compounds with TRPC6 inh;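 active = membrane potential signal moving either way by over 3 SD of the maximum-effect control, in both duplicate plates, meaning non-specific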
HEK293 MPD ctr-1 = checks TRPC6 inhibitor effects in parental HEK293 cells; shares compounds with TRPC6 inh; parental HEK293 membrane potential dye fluorescence; membrane potential signal change, % at 10 µM; 920 tested, 60% active;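 active = membrane potential signal shifting up or down by more than 3 SD of buffer-only wells, on both duplicate plates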
HEK293 MPD ctr-2 = parental HEK293 nonspecific activity of TRPC6 modulators; membrane potential signal change, % at 10 µM; 2,400 tested, 51% active; shares compounds with TRPC6 inh; AID 488924; membrane potential dye fluorescence;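 active = membrane potential signal moves up or down beyond 5 SD from buffer-only wells, on both duplicate plates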
HEK293 MPD ctr 2-2 = parental HEK293 nonspecific activity of TRPC6 modulators, second screen; shares compounds with TRPC6 inh; membrane potential dye fluorescence; after compound, maximal acetylcholine stimulation; inhibition, % at 10 µM; 2,400 tested, 14% active; AID 488926;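 active = membrane potential signal drops by more than 5 SD from the mean control signal, in both duplicate plates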;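 note: plate controls were acetylcholine ECmax control wells for no effect and buffer only wells for full effect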
TRPC4 ctr mod = mouse TRPC4 off-target activity of TRPC6 modulators; shares compounds with TRPC6 inh; HEK293 TRPC4/mu-opioid, membrane potential fluorescence; percent change from control (negative = decrease, positive = increase), % at 10 µM; 2,400 tested, 69% active; AID 488927;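 active = membrane potential signal moved up or down beyond 5 SD of buffer control wells, in both duplicate plates, actives on both sides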;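 note: plate controls were assay buffer wells for no effect and DAMGO maximal-effect wells for full effect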
TRPC4/MOR inh 2 = second check of whether TRPC6 modulators also affect mouse TRPC4. HEK293 TRPC4/mu-opioid, membrane potential dye fluorescence; stimulated with maximal-effect DAMGO. 2,400 tested, 55% active. shares compounds with TRPC6 inh. inhibition, % at 10 µM;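 active = drop in membrane potential signal beyond 5 SD of the control wells in both duplicate plates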;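 note: TRPC4 counter screen for TRPC6 hits run under conditions tuned for TRPC6 not TRPC4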
TRPC6 inh conf = mouse TRPC6 inhibitor confirmation | shares compounds with TRPC6 inh | HEK293-TRPC6, membrane potential dye, ACh-evoked depolarization | inhibition, % at 10 µM | 3,300 tested, 43% active;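 active = fluorescence ratio falls more than 5 SD below the full-stimulation control mean, in both duplicate runs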;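 note: integrated fluorescence ratio of peak minus minimum over baseline after agonist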
TRPC6 act conf = mouse TRPC6 activator confirmation; shares compounds with TRPC6 inh; 2,800 tested, 11% active; AID 488961; activation, % at 10 µM; HEK293-TRPC6 membrane potential dye fluorescence, FDSS;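 active = ratio signal rise beyond 5 SD above unstimulated control wells' mean, seen in both duplicate runs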;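 note: plate controls were buffer EC0 wells for no effect and acetylcholine ECmax response for full effect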
* hit, by the source's call.

What do the screens show for `O=[N+]([O-])c1ccc(-[n+]2c(-c3ccccc3)cc(-c3ccccc3)cc2-c2ccccc2)cc1`?
TRPC4 inh: inactive; TRPC6 inh: inactive; TRPC4 potent: inactive; TRPC6 activator: inactive; TRPC4 act: inactive

Results for CCC(C)N1CCN(C(=O)Cc2ccccc2)CC1 (stereo unspecified) ?
TRPC4 inh: inactive; TRPC6 inh: -7.1*; TRPC4 potent: inactive; TRPC6 activator: inactive; TRPC4 act: inactive; TRPC4 spec 2: inactive; TRPC4 spec: inactive; HEK293 MPD ctr 2-1: inactive; HEK293 MPD ctr-1: inactive; TRPC6 inh conf: inactive; TRPC6 act conf: inactive

What do the screens show for `c1ccc(CNc2c3c(nc4ccccc24)CCC3)cc1`?
TRPC4 inh: inactive; TRPC6 inh: -5.8*; TRPC4 potent: inactive; TRPC6 activator: inactive; TRPC4 act: inactive; HEK293 MPD ctr-2: inactive; HEK293 MPD ctr 2-2: inactive; TRPC4 ctr mod: inactive; TRPC4/MOR inh 2: 52%*; TRPC6 inh conf: inactive; TRPC6 act conf: inactive

How did CN1CCC(OC(=O)C2c3ccccc3Oc3ccccc32)CC1 do in these assays?
TRPC4 inh: inactive; TRPC6 inh: -6.8*; TRPC4 potent: inactive; TRPC6 activator: inactive; TRPC4 act: inactive; TRPC4 spec 2: inactive; TRPC4 spec: 4.7%*; HEK293 MPD ctr 2-1: inactive; HEK293 MPD ctr-1: 8.4%*; TRPC6 inh conf: 67%*

Results for COc1c(C)cc(C(=O)C2CCCN(Cc3cccc(C)n3)C2)cc1C (stereo unspecified) ?
TRPC4 inh: inactive; TRPC6 inh: inactive; TRPC4 potent: inactive; TRPC6 activator: inactive; TRPC4 act: inactive

Results for CCCCOc1ccc(CCN)cc1Cl ?
TRPC4 inh: inactive; TRPC6 inh: -6.4*; TRPC4 potent: 14*; TRPC6 activator: inactive; TRPC4 act: inactive; HEK293 MPD ctr-2: 82%*; HEK293 MPD ctr 2-2: inactive; TRPC4 ctr mod: inactive; TRPC4/MOR inh 2: 52%*; TRPC6 inh conf: 60%*

How did CCC1=Nc2cc(C(=O)N3CCC4(CC3)OCCO4)ccc2Sc2ccccc21 do in these assays?
TRPC4 inh: inactive; TRPC6 inh: inactive; TRPC4 potent: inactive; TRPC6 activator: inactive; TRPC4 act: inactive

How did O=C(c1ccc(F)cc1)N1CCC2(CC1)OCCO2 do in these assays?
TRPC4 inh: inactive; TRPC6 inh: inactive; TRPC4 potent: inactive; TRPC6 activator: inactive; TRPC4 act: inactive

How did Cc1ccc(C2C(S(C)(=O)=O)=C(O)C(=O)N2c2ccccc2)cc1 (stereo unspecified) (tested in a mixture with another compound) do in these assays?
TRPC4 inh: inactive; TRPC6 inh: inactive; TRPC4 potent: inactive; TRPC6 activator: inactive; TRPC4 act: inactive

Results for CC1=C(C/C(C)=C/c2ccccc2)/C(=C/CO)[C@@H]2OC(=O)O[C@]2(C)C12CC2 ?
TRPC4 inh: inactive; TRPC6 inh: inactive; TRPC4 potent: inactive; TRPC6 activator: inactive; TRPC4 act: inactive

What do the screens show for `COc1ccccc1CCNC1CCC(C(C)(C)C)CC1` (stereo unspecified)?
TRPC4 inh: inactive; TRPC6 inh: -14*; TRPC4 potent: inactive; TRPC6 activator: 18*; TRPC4 act: inactive; HEK293 MPD ctr-2: 673%*; HEK293 MPD ctr 2-2: 105%*; TRPC4 ctr mod: 156%*; TRPC4/MOR inh 2: 82%*; TRPC6 inh conf: 98%*; TRPC6 act conf: 178%*

How did C[N+]12CCC(CC1)C(=C(c1ccccc1)c1ccccc1)C2 do in these assays?
TRPC4 inh: inactive; TRPC6 inh: -6.8*; TRPC4 potent: inactive; TRPC6 activator: inactive; TRPC4 act: inactive; TRPC4 spec 2: inactive; TRPC4 spec: inactive; HEK293 MPD ctr 2-1: -12%*; HEK293 MPD ctr-1: inactive; TRPC6 inh conf: 81%*; TRPC6 act conf: inactive

How did CCN(CC)CCCOC(=O)C(OC)(c1ccccc1)c1ccccc1 do in these assays?
TRPC4 inh: inactive; TRPC6 inh: -6.4*; TRPC4 potent: inactive; TRPC6 activator: inactive; TRPC4 act: inactive; HEK293 MPD ctr-2: 153%*; HEK293 MPD ctr 2-2: 78%*; TRPC4 ctr mod: 34%*; TRPC4/MOR inh 2: inactive; TRPC6 inh conf: 61%*

Results for COc1ccc(CCNCc2c(OC)ccc3ccccc23)cc1 ?
TRPC4 inh: inactive; TRPC6 inh: -7*; TRPC4 potent: inactive; TRPC6 activator: inactive; TRPC4 act: inactive; TRPC4 spec 2: 69%*; TRPC4 spec: 47%*; HEK293 MPD ctr 2-1: inactive; HEK293 MPD ctr-1: 24%*; TRPC6 inh conf: 65%*

How did O=c1cc(CN2CCNCC2)nc2sccn12 do in these assays?
TRPC4 inh: inactive; TRPC6 inh: inactive; TRPC4 potent: inactive; TRPC6 activator: inactive; TRPC4 act: inactive

Assay outcomes: PubChem BioAssay, Johns Hopkins Ion Channel Center
